This passage reports IC50, Ratio IC50 and inhibition results from ChEMBL document CHEMBL4138099, “Design, synthesis and biological evaluation of uncharged catechol derivatives as selective inhibitors of PTP1B” (Eur J Med Chem, 2017).

Active and inactive are the calls of the source. The calls are words filed in the database; no cut-off is given here. Bounds are passed on as bounds.

Assay [1] has as its target T1, Tyrosine-protein phosphatase non-receptor type 2 (Homo sapiens, UniProt P17706).
T1 sequence (P17706 whole entry): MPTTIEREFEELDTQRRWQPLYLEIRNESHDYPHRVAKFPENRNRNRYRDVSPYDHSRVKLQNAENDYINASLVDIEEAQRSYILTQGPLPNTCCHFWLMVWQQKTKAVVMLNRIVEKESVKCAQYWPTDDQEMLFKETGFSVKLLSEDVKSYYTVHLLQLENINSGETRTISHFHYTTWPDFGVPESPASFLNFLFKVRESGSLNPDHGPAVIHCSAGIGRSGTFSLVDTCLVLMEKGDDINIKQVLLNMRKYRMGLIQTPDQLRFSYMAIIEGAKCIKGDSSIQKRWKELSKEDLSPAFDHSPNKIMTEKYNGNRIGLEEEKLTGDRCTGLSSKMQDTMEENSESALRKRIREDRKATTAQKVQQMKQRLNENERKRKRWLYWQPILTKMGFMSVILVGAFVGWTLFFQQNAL
The experiment in a line: Inhibition of TCPTP (unknown origin) using pNPP as substrate after 30 mins by spectrophotometer.

The target in assay [2] is T2, Tyrosine-protein phosphatase non-receptor type 1 (Homo sapiens, UniProt P18031).
T2 sequence (P18031 whole entry): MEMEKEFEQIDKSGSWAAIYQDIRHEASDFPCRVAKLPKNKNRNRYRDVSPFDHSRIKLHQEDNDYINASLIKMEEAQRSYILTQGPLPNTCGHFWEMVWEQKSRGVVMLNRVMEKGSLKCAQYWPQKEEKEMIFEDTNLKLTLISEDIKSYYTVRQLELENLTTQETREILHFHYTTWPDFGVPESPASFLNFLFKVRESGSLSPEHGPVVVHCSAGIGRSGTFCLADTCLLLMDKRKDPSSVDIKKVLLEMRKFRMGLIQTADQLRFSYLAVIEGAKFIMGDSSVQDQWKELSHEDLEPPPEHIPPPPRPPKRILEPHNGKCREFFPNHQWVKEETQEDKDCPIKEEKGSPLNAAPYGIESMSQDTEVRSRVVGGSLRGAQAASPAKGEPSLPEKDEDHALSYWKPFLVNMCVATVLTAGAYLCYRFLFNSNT
The experiment in a line: Inhibition of recombinant GST-tagged PTP1B catalytic domain (1 to 321 residues) (unknown origin) expressed in Escherichia coli BL21(DE3) using pNPP as substrate after 30 mins by spectrophotometer. The method in brief: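 Assay at 37 °C, pH 7.5, in 10 mM Tris-HCl, 25 mM NaCl, 1 mM EDTA and 2 mM DTT, with 4 mM pNPP and 60 nM PTP1B. Inhibitor was added from DMSO at final 100 to 0.01 µM, and the reaction was started with enzyme. After 30 min it was stopped with 1 N NaOH and read at 405 nm. IC50 came from a sigmoidal fit of relative activity versus concentration.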

A further assay is filed under the species Homo sapiens. The experiment in a line: Selectivity ratio of IC50 for TCPTP (unknown origin) to IC50 for recombinant GST-tagged PTP1B catalytic domain (1 to 321 residues) (unknown origin).
For assay [3], the target named is T3, Tyrosine-protein phosphatase non-receptor type 1 (Homo sapiens) (UniProt P18031).
T3 sequence (whole entry): T2 sequence (P18031 whole entry)
The experiment in a line: Competitive inhibition of recombinant GST-tagged PTP1B catalytic domain (1 to 321 residues) (unknown origin) expressed in Escherichia coli BL21(DE3) at 1 to 8 uM using varying levels of pNPP as substrate after 30 mins by spectrophotometric method. The procedure, abridged: (§1)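 PTP1B-catalysed pNPP hydrolysis read by absorbance of p-nitrophenol at 405 nm, run with pNPP at 0.5, 1.0, 2.0, 4.0 and 8.0 mM, with and without inhibitor. Inhibition mode was assigned from double-reciprocal (1/v) plots.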

Assay [4] deals with T3, Tyrosine-protein phosphatase non-receptor type 1 (Homo sapiens). Put plainly: Inhibition of recombinant GST-tagged PTP1B catalytic domain (1 to 321 residues) (unknown origin) expressed in Escherichia coli BL21(DE3) at 1 mM using pNPP as substrate after 30 mins by spectrophotometric method relative to control. The method in brief: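 PTP1B (60 nM) reacted with 4 mM pNPP at 37 °C and pH 7.5 in 10 mM Tris-HCl, 25 mM NaCl, 1 mM EDTA, 2 mM DTT. The compound was added from DMSO at 1% v/v. The reaction was started with enzyme and stopped with 1 N NaOH after 30 min. p-Nitrophenol was read at 405 nm, and activity was taken relative to control.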

The target in assay [5] is T4, Tyrosine-protein phosphatase non-receptor type 1 (Mus musculus) (UniProt P35821).
T4 sequence (whole entry): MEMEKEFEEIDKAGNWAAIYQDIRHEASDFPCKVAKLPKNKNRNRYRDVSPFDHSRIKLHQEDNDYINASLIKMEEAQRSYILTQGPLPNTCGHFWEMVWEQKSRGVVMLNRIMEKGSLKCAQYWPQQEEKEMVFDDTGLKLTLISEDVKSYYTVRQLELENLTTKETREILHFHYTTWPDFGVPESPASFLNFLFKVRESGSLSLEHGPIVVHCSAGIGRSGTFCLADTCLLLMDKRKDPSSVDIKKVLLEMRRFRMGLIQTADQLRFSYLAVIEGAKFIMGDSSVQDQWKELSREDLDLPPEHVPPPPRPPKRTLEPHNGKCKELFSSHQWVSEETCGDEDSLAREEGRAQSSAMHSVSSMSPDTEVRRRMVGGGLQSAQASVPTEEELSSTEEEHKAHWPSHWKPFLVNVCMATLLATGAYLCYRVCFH
Put plainly: Inhibition of PTP1B in mouse C2C12 cells assessed as increase in insulin stimulated IRS-1 phosphorylation at 2 uM preincubated for 1 hr followed by 100 nM insulin addition measured after 30 mins by immunoblot method. The assay is classed as cell-based. The method in brief:
(§2)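 C2C12 myoblasts were grown in DMEM with 10% fetal calf serum and differentiated to myotubes in 10% horse serum. Myotubes were serum-starved 24 h, then given inhibitor at 0.5–4 µM in serum-free DMEM and stimulated with 100 nM insulin for 30 min at 37 °C. RIPA lysates (10 µg protein) were immunoblotted for phospho-proteins, detected by ECL and quantified by densitometry.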
Background: In western blotting, separated proteins are transferred to a membrane and probed.

In assay [6] the target is T4, Tyrosine-protein phosphatase non-receptor type 1 (Mus musculus). The experiment in a line: Inhibition of PTP1B in mouse C2C12 cells assessed as increase in insulin stimulated AKT phosphorylation at 2 uM preincubated for 1 hr followed by 100 nM insulin addition measured after 30 mins by immunoblot method. Type of assay: cell-based. The procedure, abridged: as §2
Assay [7] shares this target. The experiment in a line: Inhibition of PTP1B in mouse C2C12 cells assessed as increase in insulin stimulated IRbeta phosphorylation at 2 uM preincubated for 1 hr followed by 100 nM insulin addition measured after 30 mins by immunoblot method. The assay is classed as cell-based. The method in brief:
as §2

Assay [8] has as its target T3, Tyrosine-protein phosphatase non-receptor type 1 (Homo sapiens). The experiment in a line: Competitive inhibition of recombinant GST-tagged PTP1B catalytic domain (1 to 321 residues) (unknown origin) expressed in Escherichia coli BL21(DE3) at 1 to 4 uM using varying levels of pNPP as substrate after 30 mins by spectrophotometric method. The procedure, abridged: as §1

For `COc1ccc(OC(=O)CSc2nnc(-c3ccc(O)c(O)c3)o2)cc1`, the values for the half-inhibitory concentration (IC50) in [1] and in [2] were > 100 µM and 6.02 µM, respectively. Also, the Ratio IC50 in the assay listed under Homo sapiens was > 16.6.

With `COc1ccc(Oc2ccc(-c3cnc(-c4ccc(O)c(O)c4)o3)cc2)cc1`, the IC50 (usually the point on the concentration scale where inhibition reaches its midpoint) in [2] amounted to 6.92 µM.

On to `COC(=O)CSc1nnc(-c2ccc(O)c(O)c2)o1`, for which the half-maximal inhibitory concentration (IC50) in assay [2] is 35.6 µM.

For `Cc1ccc(Oc2ccc(-c3cnc(-c4ccc(O)c(O)c4)o3)cc2)cc1`, the IC50 in assay [2] amounted to 0.807 µM. The inhibition (usually how much of the control response was suppressed) in assay [3] was “Active”.

Take `O=Cc1ccc(O)c(O)c1`: the inhibition in [4] worked out at 29%.

Take `Oc1ccc(-c2ncc(-c3ccc(Oc4ccccc4)cc3)o2)cc1O`: in [2], the IC50 came out at 2.63 µM.

On to `CC(C)(C)c1ccc(Oc2ccc(-c3cnc(-c4ccc(O)c(O)c4)o3)cc2)cc1`, for which the inhibition entry in [5], in [6], in [7] and in [8] was “Active” each time. Further, the half-maximal inhibitory concentration (IC50) in assay [1] worked out at 13.3 µM; in [2] it was 0.487 µM. Besides, the Ratio IC50 in the assay listed under Homo sapiens was 27.3.

Consider `CC(C)(C)c1ccc(Oc2ccc(OC(=O)CSc3nnc(-c4ccc(O)c(O)c4)o3)cc2)cc1`, for which, in assay [2], the 50% inhibitory concentration (IC50) amounted to 10.5 µM.

Regarding `O=C(CSc1nnc(-c2ccc(O)c(O)c2)o1)Oc1ccc(Oc2ccc(OCc3ccccc3)cc2)cc1`, the half-maximal inhibitory concentration (IC50) in assay [2] amounted to 21.4 µM.

On to `CCOc1ccc(Oc2ccc(-c3cnc(-c4ccc(O)c(O)c4)o3)cc2)cc1`, for which, in assay [2], the 50% inhibitory concentration (IC50) was 20.8 µM.

For `CC(C)c1ccc(Oc2ccc(-c3cnc(-c4ccc(O)c(O)c4)o3)cc2)cc1`, the half-maximal inhibitory concentration (IC50) in assay [2] stood at 7.44 µM.

Consider `CC(C)c1ccc(Oc2ccc(OC(=O)CSc3nnc(-c4ccc(O)c(O)c4)o3)cc2)cc1`, for which, in assay [2], the IC50 was found to be 11 µM.

As to `O=C(CSc1nnc(-c2ccc(O)c(O)c2)o1)Oc1ccc(Oc2ccccc2)cc1`, in assay [2], the IC50 stood at 9.33 µM.

On to `COCCc1ccc(Oc2ccc(-c3cnc(-c4ccc(O)c(O)c4)o3)cc2)cc1`, for which the half-inhibitory concentration (IC50) in assay [2] came to 19.1 µM.

On to `O=C(CSc1nnc(-c2ccc(O)c(O)c2)o1)Oc1ccc(OCc2ccccc2)cc1`, for which the half-maximal inhibitory concentration (IC50) in assay [2] came out at 7.79 µM.

Regarding `CCOc1ccc(Oc2ccc(OC(=O)CSc3nnc(-c4ccc(O)c(O)c4)o3)cc2)cc1`, the concentration for half-maximal inhibition (IC50) in [2] is 17 µM.

With `O=C(CSc1nnc(-c2ccc(O)c(O)c2)o1)Oc1ccc(Br)cc1`, the half-inhibitory concentration (IC50) in assay [2] was 115 µM.

As for `O=C(CSc1nnc(-c2ccc(O)c(O)c2)o1)Oc1ccc(C(F)(F)F)cc1`, the IC50 in assay [2] came out at 21.4 µM.

As for `CCC(C)(C)c1ccc(Oc2ccc(-c3cnc(-c4ccc(O)c(O)c4)o3)cc2)cc1`, the concentration for half-maximal inhibition (IC50) in assay [2] was found to be 3.6 µM.

As for `Oc1ccc(-c2ncc(-c3ccc(Oc4ccc(-c5ccccc5)cc4)cc3)o2)cc1O`, the half-maximal inhibitory concentration (IC50) stood at 5.01 µM in [1] and 6.25 µM in assay [2]. In addition, in the assay listed under Homo sapiens, the Ratio IC50 turned out to be 0.8.

Take `Cc1ccc(OC(=O)CSc2nnc(-c3ccc(O)c(O)c3)o2)cc1`: the IC50 in assay [2] is 4.74 µM.

Take `O=C(CSc1nnc(-c2ccc(O)c(O)c2)o1)Oc1ccccc1`: in [2], the 50% inhibitory concentration (IC50) was 8.09 µM.

In the case of `CCOc1ccc(OC(=O)CSc2nnc(-c3ccc(O)c(O)c3)o2)cc1`, in assay [2], the half-inhibitory concentration (IC50) was found to be 7.94 µM.

For the molecule `COCCc1ccc(Oc2ccc(OC(=O)CSc3nnc(-c4ccc(O)c(O)c4)o3)cc2)cc1`, in assay [2], the concentration for half-maximal inhibition (IC50) was 22.8 µM.

Consider `O=C(CSc1nnc(-c2ccc(O)c(O)c2)o1)c1ccccc1`, for which the IC50 in [2] came out at 15.5 µM.

Consider `Oc1ccc(-c2nnc(SCc3ccccc3)o2)cc1O`, for which the IC50 in assay [2] turned out to be 31.6 µM.

In the case of `Cc1ccc(Oc2ccc(C(=O)CSc3nnc(-c4ccc(O)c(O)c4)o3)cc2)cc1`, the concentration for half-maximal inhibition (IC50) in assay [1] stood at 8.73 µM; in assay [2] it was 3.89 µM. Further, the Ratio IC50 in the assay filed under Homo sapiens worked out at 2.24.
